The text below walks through data of ChEMBL document CHEMBL4130483, “Leishmanicidal and cytotoxic activity of hederagenin-bistriazolyl derivatives” (Eur J Med Chem, 2017).

The term IC50 denotes the concentration at which inhibition is half-maximal. As a reminder, the EC50 is the concentration that produces a half-maximal response. Usually CC50 stands for the concentration giving 50% cytotoxicity.

Series [1] concerns Leishmania infantum. The experiment in a line: Antileishmanial activity against Leishmania infantum MHOM/BR/70/BH46 intracellular amastigotes infected in canine DH82 cells assessed as as inhibition of cell growth. It counts as functional, organism-based. To be noted: MHOM/BR/70/BH46, DH82. The essentials:
(§1)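 L. infantum BH46 intracellular amastigotes. Phase II testing at 0.1, 1.0, 10 and 100 μM. IC50 is the concentration inhibiting in vitro growth by 50%, taken from dose-response curves (log concentration vs inhibition) run in four replicates. Potassium antimonyl tartrate trihydrate served as positive control.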

Series [2] in a line: Ratio of selectivity index of test compound to potassium antimonyl tartrate by measuring ratio of CC50 for dog DH82 cells to IC50 for antileishmanial activity against Leishmania infantum MHOM/BR/70/BH46 intracellular amastigotes infected in canine DH82 cells. It counts as toxicity, cell-based.
In series [3] the test system is A-375. As to the kind of experiment: Cytotoxicity against human A375 cells assessed as reduction in cell viability incubated fro 96 hrs by SRB assay. To be noted: A-375, 96 h. It counts as functional, cell-based. The method, boiled down: (§2)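 Sulforhodamine B photometric assay after 96 h treatment. Monolayers were grown in RPMI 1640 with L-glutamine, 10% heat-inactivated FBS and penicillin/streptomycin at 37 °C in humidified 5% CO2. Cut-off was 30 μM, or 60 μM for the parent. EC50 was averaged from at least three independent experiments, each in four replicates. Betulinic acid was the positive standard.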

Series [4] in a line: Ratio of selectivity index of test compound to hederagenin by measuring ratio of CC50 for dog DH82 cells to IC50 for antileishmanial activity against Leishmania infantum MHOM/BR/70/BH46 intracellular amastigotes infected in canine DH82 cells. It counts as toxicity, cell-based.
The nature of series [5]: Selectivity index, ratio of CC50 for African green monkey BGM cells to IC50 for antileishmanial activity against Leishmania infantum MHOM/BR/70/BH46 intracellular amastigotes infected in canine DH82 cells. Format: toxicity, cell-based. Conditions: read-out: Ratio CC50/IC50. The method, boiled down: (§3)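 SI = CC50 in BGM or HepG2 cells (MTT) divided by the intracellular amastigote IC50.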

In series [6] the test system is FaDu. The experiment in a line: Cytotoxicity against human FADU cells assessed as reduction in cell viability incubated fro 96 hrs by SRB assay. Format: functional, cell-based. On the technique in general: Sulforhodamine B stains cellular protein and so reports cell mass.
The nature of series [7]: Cytotoxicity in African green monkey BGM cells assessed as reduction in cell viability incubated for 48 hrs by MTT assay. Conditions: chlorocebus aethiops. It counts as cell-based. The essentials:
(§4)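 MTT colorimetric assay with microscopic monitoring. CC50 is the concentration cytotoxic to 50% of BGM or HepG2 cells. Potassium antimonyl tartrate trihydrate was the positive control.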

Series [8] relates to HT-29. As to the kind of experiment: Cytotoxicity against human HT-29 cells assessed as reduction in cell viability incubated fro 96 hrs by SRB assay. It counts as functional, cell-based. To be noted: HT-29, 96 h. The method, boiled down: as §2
The test system of series [9] is Leishmania infantum. As to the kind of experiment: Antileishmanial activity against Leishmania infantum MHOM/BR/70/BH46 intracellular amastigotes infected in canine DH82 cells assessed as as inhibition of cell growth at 1000 uM incubated for 48 hrs by ELISA method. It counts as functional. Conditions: MHOM/BR/70/BH46, DH82, 48 h, read-out: GI.
The nature of series [10]: Selectivity index, ratio of CC50 for dog DH82 cells to IC50 for antileishmanial activity against Leishmania infantum MHOM/BR/70/BH46 intracellular amastigotes infected in canine DH82 cells. Format: toxicity, cell-based. Conditions: read-out: Ratio CC50/IC50. The essentials: (§5)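 SI = CC50 in DH82 macrophages (MTT) divided by IC50 against intracellular L. infantum BH46 amastigotes.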

Series [11] concerns SW-1736. The experiment in a line: Cytotoxicity against human SW1736 cells assessed as reduction in cell viability incubated fro 96 hrs by SRB assay. Conditions: SW-1736, 96 h. It counts as functional, cell-based. The essentials: as §2
Series [12] in a line: Selectivity index, ratio of CC50 for human HepG2 cells to IC50 for antileishmanial activity against Leishmania infantum MHOM/BR/70/BH46 intracellular amastigotes infected in canine DH82 cells. Format: toxicity, cell-based. Conditions: read-out: Ratio CC50/IC50. The method, boiled down:
as §3

The nature of series [13]: Cytotoxicity in human HepG2 cells assessed as reduction in cell viability incubated for 48 hrs by MTT assay. It counts as cell-based. The essentials: as §4
(In general: Tetrazolium assays rely on reduction of a dye to a coloured formazan, in cell work by metabolically active cells.)

Series [14] relates to A2780. As to the kind of experiment: Cytotoxicity against human A2780 cells assessed as reduction in cell viability incubated fro 96 hrs by SRB assay. It counts as functional, cell-based. To be noted: A2780, 96 h. The method, boiled down: as §2
The nature of series [15]: Selectivity index, ratio of CC50 for dog DH82 cells to IC50 for Leishmania infantum MHOM/BR/70/BH46 intracellular amastigotes infected in canine DH82 cells. It counts as toxicity, cell-based. The essentials: as §5
Series [16] can be described thus: Cytotoxicity in dog DH82 cells assessed as reduction in cell viability incubated for 48 hrs by MTT assay. Format: cell-based, Canis lupus familiaris. The method, boiled down: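 DH82 canine macrophage viability was monitored microscopically and by MTT colorimetric assay. CC50 is the concentration cytotoxic to 50% of DH82 cells. Potassium antimonyl tartrate trihydrate was the positive control.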

In series [17] the test system is Leishmania infantum. As to the kind of experiment: Antileishmanial activity against Leishmania infantum MHOM/BR/70/BH46 intracellular amastigotes infected in canine DH82 cells assessed as as inhibition of cell growth incubated for 48 hrs by ELISA method. It counts as functional, organism-based. Conditions: MHOM/BR/70/BH46, DH82, 48 h. The essentials: as §1
On the technique in general: An ELISA detects its analyte on a solid surface through an enzyme-linked reagent.

In series [18] the test system is HT-29. The experiment in a line: Induction of cell morphology changes in human HT-29 cells at 15 uM incubated for 24 hrs by AO/PI staining based fluorescence microscopy. Format: functional. The essentials: (§6)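 HT29 cells were treated for 24 h, then stained with acridine orange and propidium iodide. Morphology and membrane permeability were assessed by fluorescence microscopy against an untreated control.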

Series [19] deals with HT-29. The experiment in a line: Induction of cell membrane permeability changes in human HT-29 cells at 15 uM incubated for 24 hrs by AO/PI staining based fluorescence microscopy. Format: functional. The essentials:
as §6

Each structure is given as a SMILES string. Active and inactive are the calls of the source.

For `CC1(C)CC[C@]2(C(=O)OCc3cn(Cc4ccccc4F)nn3)CC[C@]3(C)C(=CC[C@@H]4[C@@]5(C)CC[C@H](O)[C@@](C)(COCc6cn(Cc7ccccc7F)nn6)[C@@H]5CC[C@]43C)[C@@H]2C1`, the IC50 in [1] and in [17] was 5.6 µM each time. The Ratio in [2] is 1780; in [4], 8. Also, the EC50 was 28.5 µM in [3]; more than 30 µM in series [6]; 16.3 µM in series [8]; more than 30 µM in series [11]; 21.6 µM in [14]. The selectivity ratio in series [5], in [10], in series [12] and in series [15] was more than 178 each time. The CC50 at 48 h in series [7], in series [13] and in [16] was more than 1000 µM in each case. In addition, the inhibition of growth at 1000 µM in series [9] came out at 65%.

Take `Cc1ccc(C(=O)Cn2cc(COC[C@@]3(C)[C@@H]4CC[C@]5(C)[C@H](CC=C6[C@@H]7CC(C)(C)CC[C@]7(C(=O)OCc7cn(CC(=O)c8ccc(C)cc8)nn7)CC[C@]65C)[C@@]4(C)CC[C@@H]3O)nn2)cc1`: the figures for the Ratio in [2] and in [4] were 10 and 14, respectively. Further, the EC50 in [3], in series [6], in series [8], in [11] and in series [14] was more than 30 µM in each case. In addition, the selectivity ratio in [5], in series [10] and in series [12] was more than 135 each time. The CC50 at 48 h in series [7], in series [13] and in series [16] was more than 1000 µM throughout. Also, the inhibition of growth at 1000 µM in [9] stood at 63.7%. The IC50 in [17] came to 7.4 µM.

Consider `CC1(C)CC[C@]2(C(=O)OCc3cn(CC(=O)c4ccc(C#N)cc4)nn3)CC[C@]3(C)C(=CC[C@@H]4[C@@]5(C)CC[C@H](O)[C@@](C)(COCc6cn(CC(=O)c7ccc(C#N)cc7)nn6)[C@@H]5CC[C@]43C)[C@@H]2C1`, for which the EC50 in series [3] came out at 10.6 µM; in [6], 12.1 µM; in series [8], 7.4 µM; in series [11] it was 11.9 µM; in series [14] it was 11.2 µM. Further, the outcome in series [18] and in series [19] was inactive. In series [9], the inhibition of growth at 1000 µM is 8.8%.
